# Bioassay records as filed in PubChem BioAssay.
# Rows were chosen to be rich in hits. Some 2.9% of all compounds tested hit in one or more screens of this group.
# M1 PAM parental – nonselective activator or artifact in parental CHO-K1 calcium assay; ATP EC20, Fluo-8 calcium fluorescence; 0% at ATP EC20, 100% at ATP max; 0.02% of 360,000 active; activation, % at 3 µM;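 active = activation above the run cutoff, the mean activation of all test compounds plus 3 SD, cut at about 40% in these data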;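 note: peak over basal fluorescence ratio in a 140 s read after ATP addition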
# CHO-K1 Ca antag – counter-screen for M1 antagonists: effect in parental CHO-K1 cells | AID 602250 | 0.6% of 360,000 active | ATP-induced calcium, Fluo-8 fluorescence | inhibition, % at 3 µM;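 active = inhibition above a per-plate cutoff, the plate's mean sample inhibition plus 3 SD, cut at about 24% in these data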;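 note: 0% = DMSO plus EC80 ATP and 100% = DMSO alone without ATP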
# OX1R antag-1 – blocks the human orexin 1 receptor; OX1R-expressing cells, FRET antagonist read-out; 1.8% of 330,000 active; inhibition, % at 6.6 µM; AID 485270; O43613; in the data active = inhibition mostly above about 38%, no sharp cut-off; inactive = mostly below about 40%;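 note: 0% = agonist challenge alone and 100% = reference antagonist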
# Target sequence (O43613 whole entry, looked up): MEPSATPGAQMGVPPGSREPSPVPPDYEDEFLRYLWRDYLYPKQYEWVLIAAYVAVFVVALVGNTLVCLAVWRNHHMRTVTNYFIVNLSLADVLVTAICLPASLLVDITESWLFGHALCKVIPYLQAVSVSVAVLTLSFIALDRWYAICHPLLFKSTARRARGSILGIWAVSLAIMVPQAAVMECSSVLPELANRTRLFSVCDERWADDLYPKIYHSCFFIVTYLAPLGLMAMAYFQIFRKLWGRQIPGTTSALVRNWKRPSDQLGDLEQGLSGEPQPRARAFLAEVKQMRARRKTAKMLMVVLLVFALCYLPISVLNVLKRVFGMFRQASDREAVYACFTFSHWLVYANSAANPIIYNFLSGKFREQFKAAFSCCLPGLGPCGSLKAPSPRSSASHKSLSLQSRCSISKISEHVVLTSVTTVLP
# CHO parental Ca – counter-screen: ATP calcium response change in parental CHO cells; 0.63% of 330,000 active; parental CHO-K1, ATP-induced calcium, Fluo-8 fluorescence; inhibition, % at 5.6 µM; AID 463079;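 active = inhibition above that plate's mean sample inhibition plus 3 SD, cut at about 26% in these data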;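 note: 0% = ATP-challenged DMSO wells and 100% = DMSO wells without ATP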
#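 Test system: untransfected parental CHO cell line; also added: ATP stimulus; dosing: 5.6 µM, single dose; signal: calcium-sensitive Fluo-8 fluorescence; measure: percent inhibition of ATP-evoked calcium rise, normalized to controls; benchmarks: low control ATP plus DMSO, high control DMSO only; replication: one well per compound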
# OX1R antag-2 – antagonists of human orexin 1 receptor. inhibition, % at 5 µM. CHO/OX1R cells, Fluo-8 calcium fluorescence, orexin A. O43613. AID 434989. 0.43% of 330,000 active;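 active = inhibition above its plate's threshold, mean inhibition of all tested compounds on the plate plus 3 SD, cut at about 37% in these data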;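 note: 0% = orexin A challenge wells and 100% = SB-334867-A antagonist wells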
# M1 ag parental – nonselective activator or artifact in parental CHO-K1 cells; 0.48% of 360,000 active; Fluo-8 calcium fluorescence; scaled to maximal ATP response, vehicle zero; activation, % at 3 µM; in the data active = activation above about 15%;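 note: untransfected CHO-K1 host cells lacking M1 receptor as counterscreen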
# * marks the source's active call; other numbers are inactive results; nt = not tested or not shown.
SMILES,M1 PAM parental,CHO-K1 Ca antag,OX1R antag-1,CHO parental Ca,OX1R antag-2,M1 ag parental
Cc1cccc(Nc2nc(-c3c(C)nc4ccccn34)cs2)c1,-8.1,9.9,32.3,43.1*,69.5*,11.8
O=C(COC(=O)c1cc(=O)[nH]c2ccccc12)c1cccs1,-19.4,29.7*,17.0,0.7,-8.0,0.0
Cc1cc(OCC(=O)Nc2cccc(S(=O)(=O)N3CCCC3)c2)ccc1Cl,-6.9,-2.0,nt,nt,nt,8.0
CC(C)C(NS(=O)(=O)c1cccc2nsnc12)C(=O)NCc1ccco1 (centres undefined),4.3,-8.9,31.5,8.7,-34.0,-0.2
COc1ccccc1CCNC(=O)Cn1ccc2cc(S(=O)(=O)N3CCCC3)ccc21,3.2,-1.4,55.5*,-2.9,19.1,1.4
CCCC(=O)NC1=C(Cl)C(=O)c2ccccc2C1=O,30.2,-11.3,nt,nt,nt,1.3
COc1cc(/C=N/n2c(=S)[nH]nc(C)c2=O)cc([N+](=O)[O-])c1O,-6.5,24.8*,7.6,-13.1,-0.6,5.2
COc1ccccc1NC(=S)N1CCc2cc(OC)c(OC)cc2C1,-16.6,24.4*,18.5,-9.1,-6.9,-0.1
COc1cc(/C=C2/SC(N)=NC2=O)ccc1Oc1ccc([N+](=O)[O-])cc1[N+](=O)[O-],19.0,-4.8,4.9,-7.9,1.1,0.5
COc1ccc(OC)c(CNS(=O)(=O)c2c(C)nc3scc(C)n3c2=O)c1,6.5,-4.0,6.4,-15.7,3.5,-0.3
CC(C)Sc1nc(N)nc(-c2cccs2)c1C#N,21.6,-21.4,32.0,-15.6,-2.6,0.6
O=C(CCNS(=O)(=O)c1ccc(Cl)cc1)N1CCN(c2ccccn2)CC1,-0.1,-9.9,12.6,-4.9,-7.8,2.1
Cc1ccc(NC(=O)COC(=O)c2c[nH]c3ccccc23)cc1C,-0.1,1.6,5.7,-12.7,-15.5,4.9
Cc1cc(C)c(C(N)=O)c(SCC(=O)c2cc(C)n(-c3cc(C)on3)c2C)n1,2.9,-4.4,11.6,31.4*,14.7,0.9
Cc1cccn2c(=S)[nH]nc12,-13.3,26.3*,nt,nt,nt,0.3
CC(=O)N(C)c1ccc(N=Nc2c(C)[nH]n(C(N)=S)c2=O)cc1,17.6,-6.4,55.9*,-1.2,-0.6,0.0
O=C(Cn1cnc2ccccc21)N/N=C/c1ccccc1,1.6,3.9,11.7,9.7,-19.7,17.5*
CCn1c2ccccc2c2cc(NC(=O)CSc3nnc(-c4ccc(OC)cc4)n3N)ccc21,26.6,-11.2,49.6*,-15.5,-8.0,0.6
CC(=O)NS(=O)(=O)c1ccc2c(c1)C(=O)c1cc(S(=O)(=O)NC(C)=O)ccc1-2,0.4,-0.4,58.0*,-10.2,-13.1,-0.6
O=C1N=c2ccccc2=C1c1[nH]c(=S)[nH]c1O,19.8,-5.2,43.0*,5.1,-11.1,-0.1
CC(C(=O)NC(C)(C)C)N(Cc1cccs1)C(=O)CCN1CCc2ccccc21 (centres undefined),1.6,4.3,24.2,-20.7,-20.6,22.5*
Cc1cc(C)n(CC(=O)N/N=C/c2ccc([N+](=O)[O-])s2)n1,-0.2,5.5,57.9*,-4.4,-10.1,0.4
C=CC[C@H](CC(=O)NCCO)C(=O)N[C@H](COC(=O)[C@@H](CC=C)Cc1ccc(F)cc1)Cc1ccccc1,-3.2,4.6,4.5,-21.8,-10.3,0.3
COc1ccccc1NC(=O)CSc1nc2ncccc2[nH]1,-0.8,-29.6,8.5,-19.4,-21.6,4.1
